For the data set, the system named is MS2 coat protein. Nature of the data set: apparent Kd, MS2 coat protein; higher = weaker binding; RNA-MaP array; FMN 200 µM where present. A digest of the protocol:
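On Illumina sequencing-chip clusters, designs were transcribed by stalled E. coli RNA polymerase and titrated with SNAP-549-labelled MS2 coat protein (0.7 or 1.5 nM, doubling to 3 µM), without and then with constant ligand, in 100 mM Tris-HCl pH 7.5, 80 mM KCl, 4 mM MgCl2, BSA, DTT, yeast tRNA and Tween-20. Apparent Kd is the median of filtered per-cluster curve fits to green signal normalised to red-channel RNA signal and control-cluster median Fmax.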

The mark [1] stands for this setting: designed as: ON switch for flavin mononucleotide, no ligand.
Setting [2] is: ligand present: flavin mononucleotide, designed as: ON switch for flavin mononucleotide.
The mark [3] stands for this setting: designed as: OFF switch for flavin mononucleotide, no ligand.
Setting [4] is: ligand present: flavin mononucleotide, designed as: OFF switch for flavin mononucleotide.

As to “UACAUUACUGAGAAGGGAUACAUAUAAUUUUAGUCAGGAUAUCGAUACAGUGCAGCAUGAGGACAUGAGGAUCACCCAUGUAUU”, the apparent Kd (commonly a dissociation constant that holds for the conditions of the assay) is, setting by setting: under setting [1], 24.4 nM; under setting [2], 19.5 nM.
For “GUCCGGCUGCCACAGGAUAUACGUGGAUCGACAUGAGGAUCACCCAUGUAUAUCCUAAUAAUUGCGUAGAAGGGUGGUCAGCCGG” the same measures were 1040 nM and 109 nM.
For “CAAUAUAGCACAGGAUAUGUCUCGUUUACAUGAGGAUCACCCAUGUCCGAAACAGAAGGGUGACCCGAUAUAGGACGUUGGGUG” the same measures were 121 nM and 28.9 nM.
Take “AAUAAGUGAGGAUAUGCGUCUGGUCCCGGGAGGGCUAUAUAACAUGAGGAUCACCCAUGUAGAAGGCACAAUAA”: the “apparent Kd” value is 16.8 nM under setting [3] and 13.9 nM under setting [4].
Take “GGAAAACAUGAGGAUCACCCAUGUGAGGAUAUCGAUGUCCAACCACCCGUGCGGGACUCGAGAAGGCACUUGGA”: the “apparent Kd” value under setting [3] was 53.4 nM and the “apparent Kd” value under setting [4] was 146 nM.
For “GCUAUUGAUGUAGGAUAUGAUAUAGAAGCUAUGUCAGAAGGACAUGAGGAUCACCCAUGUCAAUGGAUGGAGAGAAGAAAUGGC” the same measures were 62.6 nM and 75 nM.
For “CGUGCGUAUGUGAGGAUAUGCUGGUCCUUGGCUCGGCAGAAGGCACAUGAGGAUCACCCAUGUGGUGUCGUACU” the same measures were 69 nM and 179 nM.
As for “AAGUAUAGAGGAUAUAGUAAGUACUACAUGAGGAUCACCCAUGUUCUUCAUUACGUAUUUCUAGAAGGCUGAUAAA”, the “apparent Kd” value under setting [3] was found to be 376 nM and the “apparent Kd” value under setting [4] is 581 nM.
Consider “GCCAUCGUAUGAGGAUAUGGCACCGAAACGGUGCCAGAAGGCAUGUCAAUUGACAUGAGGAUCACCCAUGUAUUAUCGAUGGCA”, for which the “apparent Kd” value reads like this: under setting [1], 857 nM; under setting [2], 89 nM.
On to “AGACUGCGUAGAAUUAGCAGCUGACAGGAUAUGACAUGAGGAUCACCCAUGUGAAAUAAGAAGAGUCAGAAGGGUCACGACACA”, for which the “apparent Kd” value under setting [3] worked out at 11.3 nM and the “apparent Kd” value under setting [4] was found to be 9.89 nM.
Turning to “GCAAAGCCUGACAUGAGGAUCACCCAUGUUAGAUUGUUAUGUCAGGAUAUUGUCUAGCAACUAGACAAGAAGGGAUGCUUUGCU”, the “apparent Kd” value is, setting by setting: under setting [1], 369 nM; under setting [2], 27.6 nM.
As to “UACCUGAGGCAAAGCUUUAGGUAUACAUGAGGAUCACCCAUGUAGGAUAUGGUAGGCCUUGCUUACCAGAAGGACAUGUUAAUU”, the “apparent Kd” value was 23.5 nM under setting [3] and 76.1 nM under setting [4].
The like results for “AUGUGCCUAGGAUAUACAUGAGGAUCACCCAUGUUAACACUGCAAUCAAGUUAAUAUUGUAGAAGGAGGUGUAA” were, in that order, 27.6 nM and 27.5 nM.
As for “UGGCGCAACAGAGGAUAUGCAUAGGCUGCCUUACAUGAGGAUCACCCAUGUGCAGAAGGCUGUUGCCAUUACAAGCGCACUAAU”, the “apparent Kd” value runs as follows: under setting [3], 118 nM; under setting [4], 402 nM.
The like results for “GUCACGAAUGUAGGAUAUCGAGUGGAUAACACUCGAGAAGGACAUGAGGAUCACCCAUGUAAAAUGAAAGAUAAUAAACGUGAC” were, in that order, 17.6 nM and 50.5 nM.
On to “UUCAUGUGAGGAUAUGUGUACUGCUUUCUGUUUAGAUGUACACAGAAGGCACAUGAGGAUCACCCAUGUAGUAC”, for which the “apparent Kd” value was determined as 45.5 nM under setting [3] and 31.8 nM under setting [4].
“GCCAUCGCAUGAGGAUAUAAAAUUAUAAUUAAAUUAGAAGGCAUGUCAUAAGACAUGAGGAUCACCCAUGUAGUUAAGAUGGCA”: the “apparent Kd” value under setting [1] was 483 nM and the “apparent Kd” value under setting [2] came to 132 nM.
The like results for “UUAAUUAUACAAGGAUAUCUAUUGUAGUUUCGACUUACAUGAGGAUCACCCAUGUUAAUAUGUUUAGAGAAGGUGUAUUUUCAG” were, in that order, 98.3 nM and 61.1 nM.
Take “AUCAGCUCGUCAGGAUAUACGUCACUGCUUCGGCAGUGUGGUAAGAUCACAUGAGGAUCACCCAUGUAGAAGGGACGAGCUGAG”: the “apparent Kd” value turned out to be 13.2 nM under setting [3] and 260 nM under setting [4].
Consider “AGUGCUAUGUAGAAGGCAGAUCUGAUUCAGAUCUGAGGAUAUACAUGAGGAUCACCCAUGUUAUGCACCAGCACGAGAGUGCAC”, for which the “apparent Kd” value is, setting by setting: under setting [3], 7.91 nM; under setting [4], 16.8 nM.
Take “AUCAGCUCGUCAGGAUAUACGUCACUGCGUCAGCAGUGUGGUAAGAUCACAUGAGGAUCACCCAUGUAGAAGGGACGAGCUCAU”: the “apparent Kd” value is, setting by setting: under setting [3], 13.9 nM; under setting [4], 322 nM.
The like results for “AUAAGUGCAGGAUAUACGAAAUGCUAGCGAAAGCUAGCAUAACAUGAGGAUCACCCAUGUAGAAGGGCACAAUA” were, in that order, 28.4 nM and 21.5 nM.
In the case of “UGCGAACAGGCUAACAUGAGGAUCACCCAUGUGGACUCAUGGUAGGAUAUCGGGAAGGAGGAAACCGAGAAGGGCCGGUGAGCG”, the “apparent Kd” value by setting is: under setting [1], 197 nM; under setting [2], 65 nM.
“CCACCUCCUGAGGAUAUUGCAUCACCCGACUGAUAAGAAGGCAGAACAUGAGGAUCACCCAUGUGGGUACUCCC”: the “apparent Kd” value by setting is: under setting [3], 82.5 nM; under setting [4], 77.2 nM.
For “UUUCUUGGGCAAGGAUAUCCUGUGCGGUUCCGGCUCGUGUCUGUCACAUGAGGAUCACCCAUGUGGGAGAAGGUGCCUGCGGUA” the same measures were 6.41 nM and 6.77 nM.
With “CAUGACGAAGGAUAUACAUGAGGAUCACCCAUGUGGUCAUGGAAGUACGUGUUCUCGCGUAGAAGGUUGUAAAA”, the “apparent Kd” value under setting [3] came out at 12.9 nM and the “apparent Kd” value under setting [4] is 13.6 nM.
The like results for “GAUAGGACAGAGAAGGACAUAGCUAGAGAUACUAGCAUAAGAACCUUCACAUGAGGAUCACCCAUGUAGGAUAUCUGUCCUAUC” were, in that order, 3.74 nM and 4.85 nM.
Turning to “UCGACCCUAGGAUAUACAUGAGGAUCACCCAUGUUUGUCGAAGAACGAACAGUCCUCAGUAGAAGGAGGACGAA”, the “apparent Kd” value was 22.3 nM under setting [3] and 23.8 nM under setting [4].
The like results for “AGCUAGUCAGGAUAUACGAACAUGUCGCCCGACGUGAAGGGACAUGAGGAUCACCCAUGUAGAAGGGACUAGCA” were, in that order, 135 nM and 348 nM.
Consider “UGUGGGUCAGGAUAUUCUAUUUAUUACAUGAGGAUCACCCAUGUGAAUGGACAAGGGUGUGAAGAAGGGACUUGUG”, for which the “apparent Kd” value under setting [3] was 876 nM and the “apparent Kd” value under setting [4] is 495 nM.
The like results for “GGUCGUCAAGUCAGGAUAUCGUAUAGUAGAUGUAACGAGAAGGGACAUGAGGAUCACCCAUGUCGUCUCAUCAG” were, in that order, 18.9 nM and 25.8 nM.
The like results for “GGAUGAGAAACUCAUCCAAUACGAACAUGAGGAUCACCCAUGUAGGAUAUGCUACUCAAAGAGUAGCAGAAGGACAUGUGCCUU” were, in that order, 30 nM and 254 nM.
For “ACCGAAUGAACAUGAGGAUCACCCAUGUACAGGAAACUGAAUGAGGAUAUCCAUAGCAAAGCUAUGGAGAAGGCAUGGGUCGGU”, the “apparent Kd” value was determined as 363 nM under setting [1] and 110 nM under setting [2].
As to “AUUGUUAAGGUAGGAUAUAGUAAAAUGAUUUAGUUAGAAGGAUCUCACAUGAGGAUCACCCAUGUAAGAGGAUCACCCAUGUAU”, the “apparent Kd” value was determined as 11.1 nM under setting [3] and 9.45 nM under setting [4].
The like results for “GGAUAGGACAGAGGAUAUACGUGCUAGAGAUACUAGCAAAAUUUCCUCACAUGAGGAUCACCCAUGUAGAAGGCUGGCCUAUCG” were, in that order, 14.1 nM and 379 nM.
For “AAAAUAAGAACAGGAUAUGUGGGUUCGAAGAGUAAAGCUCUCCACAUGAGGAUCACCCAUGUGCCACAGAAGGGUUCGGGUGAU”, the “apparent Kd” value under setting [1] was 58 nM and the “apparent Kd” value under setting [2] worked out at 11.8 nM.
“AUAGCAUACCGAGGAUAUUCAUAUAAUAAAUAAACAUGAGGAUCACCCAUGUGGCGAAAGCCUAGGGAGAAGGCGGAAUGCUAC”: the “apparent Kd” value was 225 nM under setting [1] and 25.3 nM under setting [2].
As for “GUCAGCUCGUGAGGAUAUACAACACUGCUUCGGCAGUGGAUUAAGAUCACAUGAGGAUCACCCAUGUAGAAGGCACGAGCUGAU”, the “apparent Kd” value was 16.2 nM under setting [3] and 423 nM under setting [4].
Consider “UGGGUAAAUGUAGGAUAUUUAUAUUAAUAAUAUGGAGAAGGACAUGAGGAUCACCCAUGUACAGGGAAUUACCCAUUUCCUCUC”, for which the “apparent Kd” value under setting [3] was 940 nM and the “apparent Kd” value under setting [4] turned out to be 877 nM.
Regarding “AGAUAACAUAGUUAUCCGUAACGGACAUGAGGAUCACCCAUGUAGGAUAUGUUACUCAACGAGUAACAGAAGGACAUGAGUCUU”, the “apparent Kd” value was 17.3 nM under setting [3] and 102 nM under setting [4].
The like results for “AAGUGGUUUAUAUAUUUAGAUAUCAGAAGGCGUGACAUGAGGAUCACCCAUGUGGACUAACAUGACGAGGAUAUGACUAAUUGU” were, in that order, 30.4 nM and 39.8 nM.
Consider “UGUUAAUAUCGAGGAUAUGUCUAGACACAUGAGGAUCACCCAUGUAUGUGUAUAGAAGGCGAUAUUAACAGCAUGUUACAUGCA”, for which the “apparent Kd” value is, setting by setting: under setting [1], 36.9 nM; under setting [2], 16.9 nM.
In the case of “UCUUAUUGCAAGGAUAUGCAAAUUAUUUUUUAAGCAGAAGGUGCAACAUGAGGAUCACCCAUGUUUCCGGGAAA”, the “apparent Kd” value is, setting by setting: under setting [3], 19.4 nM; under setting [4], 111 nM.
In the case of “GAGGGACAUGAGGAUCACCCAUGUGGUAAAUUUAAAGGAUAUUAGUGUGGGAAAGUAGGGUAAGAAGGUUGAUUGG”, the “apparent Kd” value turned out to be 94.8 nM under setting [1] and 80.1 nM under setting [2].
“ACAAGAUCAGGAUAUACAUGAGGAUCACCCAUGUAUUUCAAAAAGGGACUUUCUUUAUGUAGAAGGGAUCUUGU”: the “apparent Kd” value is, setting by setting: under setting [3], 50.8 nM; under setting [4], 67.2 nM.
As to “GCGAGCAUACAGAAGGGAUCGUCGUUGCGGCUGUCAGGAUAUGUAGCUUGGCCUAAACAUGAGGAUCACCCAUGUAUAAUGCUA”, the “apparent Kd” value was found to be 66.7 nM under setting [1] and 24.3 nM under setting [2].
For the sequence “GAGGAGCAAGGAUAUACGAGGAUAGGGAAGGUUGGAGAGUGACAUGAGGAUCACCCAUGUAGAAGGUGCAAGGG”, the “apparent Kd” value turned out to be 114 nM under setting [3] and 74 nM under setting [4].
As for “GCGUAUAUAAGAUUUAUAAAACAGUCAGAAGGUGAUAAGACGACAUGAGGAUCACCCAUGUAAUUCAAGGAUAUGAUCAUACGC”, the “apparent Kd” value is 54.3 nM under setting [1] and 23.3 nM under setting [2].

The values above are taken from the EternaBench riboswitch data.
